Activity calls are given as the source filed them. The calls are words filed in the database; no cut-off is given here.
Tests used:
HeLa [1] = experiment: Antiproliferative activity against human HeLa cells assessed as reduction in cell viability after 24 hrs by CellTiter-Glo assay; assay type: functional, cell-based
How it was run: (§1)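 ATP-based luminescent viability readout. Cells were grown in DMEM with 10% FBS, 2 mM L-glutamine and penicillin-streptomycin at 37 °C, 5% CO2. 2 × 10^4 cells/well were seeded, then exposed the next day to 0–40 μM for 24, 48 or 72 h. % viability = 100 × treated/control. IC50 was fitted from a sigmoid dose-response curve. Run at least three times in quadruplicate; mean ± SEM.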

Ca-Ski [2] = experiment: Antiproliferative activity against human CaSki cells assessed as reduction in cell viability after 48 hrs by CellTiter-Glo assay; assay type: functional, cell-based; how it was run: as §1
Ca-Ski [3] = experiment: Antiproliferative activity against human CaSki cells assessed as reduction in cell viability after 72 hrs by CellTiter-Glo assay; assay type: functional, cell-based; how it was run: as §1
C-33-A [4] = experiment: Cell cycle arrest in human C33A cells assessed as accumulation at G2/M phase at 4 uM after 24 hrs by propidium iodide staining based flow cytometric analysis (reference value: 26.2%); assay type: functional
How it was run: (§2)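 Cells in DMEM/10% FBS at 37 °C, 5% CO2 were given 4 μM for 24, 48 or 72 h, with DMSO as control. After trypsinization they were fixed in chilled 70% ethanol on ice for 30 min, treated with RNase A (1 mg/mL) for 30 min at room temperature, and stained with PI (20 μg/mL). At least 10 000 events were read by flow cytometry to give sub-G1, G0/G1, S and G2/M fractions; mean ± SEM.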

C-33-A [5] = experiment: Cell cycle arrest in human C33A cells assessed as accumulation at Sub G1 phase at 4 uM after 48 hrs by propidium iodide staining based flow cytometric analysis (reference value: 0.8%); assay type: functional; how it was run: as §2
HeLa [6] = experiment: Cell cycle arrest in human HeLa cells assessed as accumulation at G0/G1 phase at 4 uM after 48 hrs by propidium iodide staining based flow cytometric analysis (reference value: 69.6%); assay type: functional; how it was run: as §2
C-33-A [7] = experiment: Induction of apoptosis in human C33A cells assessed as late apoptotic cells at 4 uM after 48 hrs by Annexin V-FITC/PI double staining based flow cytometric analysis (reference value: 2.5%); assay type: functional
SiHa [8] = experiment: Induction of apoptosis in human SiHa cells assessed as viable cells at 4 uM after 48 hrs by Annexin V-FITC/PI double staining based flow cytometric analysis (reference value: 93.7%); assay type: functional; conditions: read-out: Activity
HeLa [9] = experiment: Induction of apoptosis in human HeLa cells assessed as viable cells at 4 uM after 24 hrs by Annexin V-FITC/PI double staining based flow cytometric analysis (reference value: 85.2%); assay type: functional; conditions: read-out: Activity
HeLa [10] = experiment: Induction of apoptosis in human HeLa cells assessed as viable cells at 4 uM after 48 hrs by Annexin V-FITC/PI double staining based flow cytometric analysis (reference value: 80.7%); assay type: functional; conditions: read-out: Activity
HeLa [11] = experiment: Induction of apoptosis in human HeLa cells assessed as late apoptotic cells at 4 uM after 48 hrs by Annexin V-FITC/PI double staining based flow cytometric analysis (reference value: 4.4%); assay type: functional
Ca-Ski [12] = experiment: Induction of apoptosis in human CaSki cells assessed as early apoptotic cells at 4 uM after 48 hrs by Annexin V-FITC/PI double staining based flow cytometric analysis (reference value: 4.4%); assay type: functional
Ca-Ski [13] = experiment: Induction of apoptosis in human CaSki cells assessed as late apoptotic cells at 4 uM after 48 hrs by Annexin V-FITC/PI double staining based flow cytometric analysis (reference value: 9.1%); assay type: functional
SiHa [14] = experiment: Cell cycle arrest in human SiHa cells assessed as decrease in accumulation at S phase at 4 uM incubated up to 72 hrs by propidium iodide staining based flow cytometric analysis; assay type: functional
How it was run: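 Cells in DMEM with 10% FBS, 2 mM L-glutamine, pen-strep, 37 °C, 5% CO2; seeded and left overnight, then treated at 4 μM with DMSO as control. Harvested by trypsin at 24, 48 or 72 h, fixed in chilled 70% ethanol 30 min on ice, RNase A (1 mg/mL) 30 min at room temperature, PI (20 μg/mL). Flow cytometry, ≥10 000 events, G0/G1, S, G2/M fractions; mean ± SEM.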

HeLa [15] = experiment: Induction of apoptosis in human HeLa cells assessed as apoptotic cells at 4 uM after 48 hrs by Annexin V-FITC/PI double staining based flow cytometric analysis (reference value: 19.3%); assay type: functional
[16] = biological target: Protein E6 (Human papillomavirus 16) (UniProt P03126); experiment: Inhibition of Human papillomavirus type16 derived E6 in human SiHa cells assessed as increase in p21 protein expression at 2 to 4 uM after 48 hrs by Western blot analysis; assay type: cell-based
How it was run: (§3)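 Cells were seeded at 1 × 10^6 per 100 mm dish and treated next day with 2 or 4 μM for 48 h. They were trypsinised, PBS-washed and lysed in RIPA with protease inhibitors. Equal protein was run on SDS-PAGE and transferred to PVDF. Primary antibodies were used at 1:500, with BSA 3% for blocking and antibodies for CK2α, Rb and pRb, otherwise 5% milk in TBST. HRP secondary at 1:2000, chemiluminescence detection.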

[17] = biological target: Protein E6 (Human papillomavirus 16) (UniProt P03126); experiment: Inhibition of Human papillomavirus type16 derived E6 in human CaSki cells assessed as increase in p53 protein expression at 2 to 4 uM after 48 hrs by Western blot analysis; assay type: cell-based; conditions: Ca-Ski; how it was run: as §3
[18] = biological target: Casein kinase II subunit alpha (Homo sapiens) (UniProt P68400); experiment: Inhibition of CK2alpha in human HeLa cells at 2 to 4 uM after 48 hrs by Western blot analysis; assay type: cell-based; how it was run: as §3
[19] = biological target: Casein kinase II subunit alpha (Homo sapiens) (UniProt P68400); experiment: Potency index, ratio for inhibition activity of apigenin to test compound for inhibition of CK2alpha in human CaSki cells after 48 hrs by Western blot analysis; assay type: cell-based; conditions: Ca-Ski
How it was run: (§4)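 Cells plated at 1 × 10^6 per 100 mm dish and treated next day for 48 h with test compound (2 or 4 μM) or apigenin (10, 20 or 40 μM). RIPA lysates with protease inhibitors; equal protein loaded for SDS-PAGE, then PVDF transfer. Blocked in 5% milk/TBST (3% BSA for CK2α); anti-SIX1 or anti-CK2α 1:500, HRP secondary 1:2000; chemiluminescent detection.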

[20] = biological target: T1, Homeobox protein SIX1 (Homo sapiens) (UniProt Q15475); experiment: Potency index, ratio for inhibition activity of apigenin to test compound for inhibition of SIX1 in human CaSki cells after 48 hrs by Western blot analysis; assay type: cell-based; conditions: Ca-Ski; how it was run: as §4
T1 sequence (whole entry): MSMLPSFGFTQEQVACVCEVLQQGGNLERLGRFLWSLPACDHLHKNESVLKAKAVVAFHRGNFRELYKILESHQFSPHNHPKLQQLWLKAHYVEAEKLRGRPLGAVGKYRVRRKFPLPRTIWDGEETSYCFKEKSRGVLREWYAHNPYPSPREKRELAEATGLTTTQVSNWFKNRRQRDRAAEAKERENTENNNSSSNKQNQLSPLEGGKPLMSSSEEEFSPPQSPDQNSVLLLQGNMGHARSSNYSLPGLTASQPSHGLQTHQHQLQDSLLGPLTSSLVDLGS

Chain of Protein E6 (Human papillomavirus 16) (P03126 whole entry): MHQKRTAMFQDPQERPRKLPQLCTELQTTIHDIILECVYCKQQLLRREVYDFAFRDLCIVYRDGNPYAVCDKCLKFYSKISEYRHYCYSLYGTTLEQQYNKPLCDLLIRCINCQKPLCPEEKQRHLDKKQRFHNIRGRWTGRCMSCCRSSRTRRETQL
Chain of Casein kinase II subunit alpha (Homo sapiens) (P68400 whole entry, looked up): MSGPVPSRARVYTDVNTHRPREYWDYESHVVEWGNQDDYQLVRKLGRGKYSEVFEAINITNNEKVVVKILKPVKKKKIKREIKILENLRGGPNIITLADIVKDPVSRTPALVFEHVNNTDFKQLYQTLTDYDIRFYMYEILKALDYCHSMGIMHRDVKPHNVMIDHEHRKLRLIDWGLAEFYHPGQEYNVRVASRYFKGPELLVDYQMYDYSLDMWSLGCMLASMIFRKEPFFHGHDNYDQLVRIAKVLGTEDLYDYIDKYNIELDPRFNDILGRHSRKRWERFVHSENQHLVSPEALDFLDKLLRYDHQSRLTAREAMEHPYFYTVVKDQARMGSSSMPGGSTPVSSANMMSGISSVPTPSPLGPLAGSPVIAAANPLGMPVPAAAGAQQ

SMILES: O[C@]12C=C(c3nccc4c3[nH]c3ccccc34)[C@@H]3CCN(CCCC/C=C\CC1)C[C@@]31C[C@@H]3/C=C\CCCCN3[C@H]12 [MANZAMINE A]
- IC50 (HeLa [1]): 11.8 µM
- IC50 (Ca-Ski [2]): 19.9 µM
- IC50 (Ca-Ski [3]): 9.4 µM
- Activity (C-33-A [4]): 24.6%
- Activity (C-33-A [5]): 19.2%
- Activity (HeLa [6]): 63.9%
- Activity (C-33-A [7]): 15.7%
- viability at 4 µM (SiHa [8]): 66.4%
- viability at 4 µM (HeLa [9]): 81.7%
- viability at 4 µM (HeLa [10]): 24.1%
- Activity (HeLa [11]): 14.1%
- Activity (Ca-Ski [12]): 13.4%
- Activity (Ca-Ski [13]): 7.8%
- Activity (SiHa [14]): Active
- Activity (HeLa [15]): 75.9%
- inhibition [16]: Active
- inhibition [17]: Active
- inhibition [18]: Active
- Ratio [19]: 10
- Ratio [20]: 10
